Data reported in ChEMBL document CHEMBL1140829, “1-Aminoindanes as novel motif with potential atypical antipsychotic properties” (Bioorg Med Chem Lett, 2008).

What was measured:
[1] = target: Voltage-gated inwardly rectifying potassium channel KCNH2 (Homo sapiens, UniProt Q12809); experiment: Displacement of [3H]dofetilide from human ERG channel expressed in HEK293 cells; type: cell-based
[2] = target: T1, 5-hydroxytryptamine receptor 1A (Homo sapiens, UniProt P08908); experiment: (§1) Displacement of [3H]8OHDPAT from human 5HT1A receptor
T1 sequence (P08908 whole entry): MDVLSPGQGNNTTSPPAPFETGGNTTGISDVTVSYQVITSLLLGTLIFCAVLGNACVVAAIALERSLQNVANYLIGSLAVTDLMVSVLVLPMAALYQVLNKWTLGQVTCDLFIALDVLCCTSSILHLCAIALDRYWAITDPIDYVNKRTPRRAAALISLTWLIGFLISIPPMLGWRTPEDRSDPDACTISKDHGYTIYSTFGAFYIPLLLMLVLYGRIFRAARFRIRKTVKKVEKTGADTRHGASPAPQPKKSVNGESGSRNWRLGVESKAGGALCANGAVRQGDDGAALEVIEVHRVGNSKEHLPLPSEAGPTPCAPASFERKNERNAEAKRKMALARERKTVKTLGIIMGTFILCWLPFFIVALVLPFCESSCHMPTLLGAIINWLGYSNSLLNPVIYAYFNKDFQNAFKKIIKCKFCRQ
Summary of the method: (§2)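 Radioligand competition binding on cloned human receptor membranes: [3H]8-OH-DPAT for 5-HT1A; CHO-cell D2L membranes with [3H]spiperone. Membranes plus radioligand with or without varying compound concentrations. Bound and free separated by vacuum filtration; bound counted by liquid scintillation. Concentration–percent inhibition of specific binding fit by nonlinear regression to IC50.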

[3] = target: 5-hydroxytryptamine receptor 2A (Homo sapiens, UniProt P28223); experiment: Displacement of [3H]ketanserin from human 5HT2A receptor expressed in Swiss 3T3 cells; type: cell-based
Chain of 5-hydroxytryptamine receptor 2A (P28223 whole entry): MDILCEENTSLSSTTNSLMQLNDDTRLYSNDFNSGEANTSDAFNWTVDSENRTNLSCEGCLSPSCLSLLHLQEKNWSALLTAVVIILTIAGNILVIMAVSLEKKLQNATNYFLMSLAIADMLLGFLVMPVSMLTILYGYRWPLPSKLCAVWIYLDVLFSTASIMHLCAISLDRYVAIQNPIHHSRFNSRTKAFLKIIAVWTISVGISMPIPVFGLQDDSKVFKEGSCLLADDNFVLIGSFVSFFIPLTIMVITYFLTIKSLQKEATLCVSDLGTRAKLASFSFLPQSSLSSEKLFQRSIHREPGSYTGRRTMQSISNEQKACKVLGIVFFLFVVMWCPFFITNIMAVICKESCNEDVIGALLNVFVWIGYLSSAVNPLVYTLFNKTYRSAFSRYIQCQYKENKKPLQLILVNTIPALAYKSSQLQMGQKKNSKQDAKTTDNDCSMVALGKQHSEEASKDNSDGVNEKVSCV
Summary of the method: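 Membranes from Swiss 3T3 cells expressing human 5-HT2A, labeled with [3H]ketanserin, incubated with or without varying compound concentrations. Vacuum filtration separated unbound label; bound label read by liquid scintillation. IC50 from nonlinear-regression fit of concentration vs percent inhibition of specific binding. Ki reported as geometric mean of at least three experiments.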

D(2) dopamine receptor [4] = target: T2, D(2) dopamine receptor (Homo sapiens, UniProt P14416); experiment: Displacement of [3H]spiperone from human D2L receptor expressed in CHO cells; type: cell-based; summary of the method: as §2
T2 sequence (P14416 whole entry): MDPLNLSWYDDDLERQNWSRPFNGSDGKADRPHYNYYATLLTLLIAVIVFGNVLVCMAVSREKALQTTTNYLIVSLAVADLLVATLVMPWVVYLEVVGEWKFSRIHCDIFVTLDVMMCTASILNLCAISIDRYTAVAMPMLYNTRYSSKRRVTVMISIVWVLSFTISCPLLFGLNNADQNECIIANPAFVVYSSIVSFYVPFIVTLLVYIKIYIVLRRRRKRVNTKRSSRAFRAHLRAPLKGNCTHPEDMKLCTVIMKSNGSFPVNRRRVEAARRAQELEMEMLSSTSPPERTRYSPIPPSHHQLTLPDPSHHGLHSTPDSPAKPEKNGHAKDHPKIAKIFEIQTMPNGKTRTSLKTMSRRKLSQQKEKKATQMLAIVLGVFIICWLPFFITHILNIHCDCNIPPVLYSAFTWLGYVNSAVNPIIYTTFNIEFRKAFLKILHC

[5] = target: T3, Alpha-1A adrenergic receptor (Rattus norvegicus, UniProt P43140); experiment: Displacement of [3H]prazosin from rat adrenergic alpha1A receptor expressed in fibroblast cells; type: cell-based
T3 sequence (P43140 whole entry): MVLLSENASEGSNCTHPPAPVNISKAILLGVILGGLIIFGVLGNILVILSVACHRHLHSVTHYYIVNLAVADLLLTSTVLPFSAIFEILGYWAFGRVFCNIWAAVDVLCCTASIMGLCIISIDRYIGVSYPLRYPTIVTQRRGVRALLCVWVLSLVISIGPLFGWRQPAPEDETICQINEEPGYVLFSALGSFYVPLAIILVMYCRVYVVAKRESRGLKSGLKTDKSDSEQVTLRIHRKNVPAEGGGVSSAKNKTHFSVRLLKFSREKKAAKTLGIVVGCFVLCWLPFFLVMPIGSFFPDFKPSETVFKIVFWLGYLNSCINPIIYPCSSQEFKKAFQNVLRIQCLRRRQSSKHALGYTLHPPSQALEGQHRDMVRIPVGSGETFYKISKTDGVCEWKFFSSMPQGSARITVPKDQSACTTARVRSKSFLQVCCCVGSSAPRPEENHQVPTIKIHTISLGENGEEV
Summary of the method: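 Cloned rat alpha1a receptor in fibroblast cell membranes; [3H]prazosin as radioligand, incubated with or without a range of compound concentrations. Filtration under vacuum removed free label; bound measured by liquid scintillation counting. Percent inhibition of specific binding vs concentration fit by nonlinear regression for IC50.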

[6] = target: T4, 5-hydroxytryptamine receptor 1A (Homo sapiens) (UniProt P08908); experiment: as §1; summary of the method: as §2
T4 sequence (whole entry): T1 sequence (P08908 whole entry)

D(2) dopamine receptor [7] = target: T2, D(2) dopamine receptor; experiment: Displacement of [3H]spiperone from human D2L receptor expressed in CHO cells at 100 nM; type: cell-based

Chain of Voltage-gated inwardly rectifying potassium channel KCNH2 (Q12809 whole entry): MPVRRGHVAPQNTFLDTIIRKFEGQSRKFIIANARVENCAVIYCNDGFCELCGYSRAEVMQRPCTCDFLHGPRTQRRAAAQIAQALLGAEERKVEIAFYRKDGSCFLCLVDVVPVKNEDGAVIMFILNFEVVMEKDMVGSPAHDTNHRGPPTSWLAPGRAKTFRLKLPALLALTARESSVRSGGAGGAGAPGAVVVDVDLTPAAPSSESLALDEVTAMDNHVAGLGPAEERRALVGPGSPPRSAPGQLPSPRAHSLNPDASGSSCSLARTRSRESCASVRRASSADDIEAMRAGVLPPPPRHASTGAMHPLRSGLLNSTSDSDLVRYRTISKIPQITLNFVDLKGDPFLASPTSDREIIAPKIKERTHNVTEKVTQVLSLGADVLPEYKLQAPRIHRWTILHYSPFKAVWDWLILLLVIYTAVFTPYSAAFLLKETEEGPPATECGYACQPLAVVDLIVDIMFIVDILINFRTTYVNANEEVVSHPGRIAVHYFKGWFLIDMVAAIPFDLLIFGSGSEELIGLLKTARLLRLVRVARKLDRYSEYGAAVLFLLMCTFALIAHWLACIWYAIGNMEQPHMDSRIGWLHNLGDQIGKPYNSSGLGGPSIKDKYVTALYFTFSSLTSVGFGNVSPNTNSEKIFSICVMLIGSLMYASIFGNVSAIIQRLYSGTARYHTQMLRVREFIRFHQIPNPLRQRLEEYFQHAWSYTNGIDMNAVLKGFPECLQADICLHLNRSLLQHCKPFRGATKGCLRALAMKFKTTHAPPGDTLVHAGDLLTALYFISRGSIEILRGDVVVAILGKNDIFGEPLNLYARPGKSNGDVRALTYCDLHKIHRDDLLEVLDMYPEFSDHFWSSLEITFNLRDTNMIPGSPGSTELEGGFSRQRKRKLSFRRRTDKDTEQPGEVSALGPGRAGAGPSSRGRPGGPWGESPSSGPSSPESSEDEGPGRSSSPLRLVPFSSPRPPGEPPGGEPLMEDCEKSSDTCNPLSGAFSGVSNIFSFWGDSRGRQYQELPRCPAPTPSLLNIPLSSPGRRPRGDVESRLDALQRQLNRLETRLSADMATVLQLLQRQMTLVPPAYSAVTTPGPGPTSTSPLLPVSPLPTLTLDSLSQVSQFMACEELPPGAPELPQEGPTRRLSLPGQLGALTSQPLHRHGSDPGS

SMILES	Ki [2]	Ki [3]	Ki (D(2) dopamine receptor [4])	Ki [5]	Intrinsic activity [6]	Activity (D(2) dopamine receptor [7])	Ki [1]	Activity ([1]; human, hek293)
CC(=O)NC1CCc2cc(CCN3CCN(c4nsc5ccccc45)CC3)ccc21 (centres undefined)	1.1 nM	0.33 nM	15 nM	3.18 nM	60%	–	2200 nM	–
O=C(NC1CCc2cc(CCN3CCN(c4nsc5ccccc45)CC3)ccc21)C1CC1 (centres undefined)	2 nM	0.45 nM	–	0.73 nM	–	27%	137 nM	–
O=C(NC1CCc2ccc(CCN3CCN(c4nsc5ccccc45)CC3)cc21)C1CC1 (centres undefined)	12 nM	0.3 nM	21 nM	2.22 nM	60%	–	35 nM	–
O=C1Cc2cc(CCN3CCN(c4nsc5ccccc45)CC3)c(Cl)cc2N1 [ZIPRASIDONE]	4 nM	–	–	0.5 nM	–	–	–	Not Active
CCC(=O)NC1CCc2cc(CCN3CCN(c4nsc5ccccc45)CC3)ccc21 (centres undefined)	2 nM	0.25 nM	–	0.45 nM	60%	21%	184 nM	–
CCCC(=O)NC1CCc2cc(CCN3CCN(c4nsc5ccccc45)CC3)ccc21 (centres undefined)	2 nM	0.5 nM	–	0.9 nM	60%	21%	269 nM	–
CC(C)C(=O)NC1CCc2cc(CCN3CCN(c4nsc5ccccc45)CC3)ccc21 (centres undefined)	1 nM	0.65 nM	–	0.49 nM	–	17%	219 nM	–
O=C(NC1CCc2cc(CCN3CCN(c4nsc5ccccc45)CC3)ccc21)C(F)(F)F (centres undefined)	1 nM	0.15 nM	8 nM	0.3 nM	60%	–	–	–
NC1CCc2ccc(CCN3CCN(c4nsc5ccccc45)CC3)cc21 (centres undefined)	2 nM	0.09 nM	21 nM	2.72 nM	60%	–	616 nM	–
O=C(NC1CCc2ccc(CCN3CCN(c4nsc5ccccc45)CC3)cc21)C(F)(F)F (centres undefined)	4.9 nM	–	10 nM	1.92 nM	–	–	101 nM	–

Continued, in another order:

Ki [2]	Ki [3]	Ki (D(2) dopamine receptor [4])	Ki [5]	Intrinsic activity [6]	Activity (D(2) dopamine receptor [7])	SMILES	Ki [1]	Activity ([1]; human, hek293)
7.9 nM	0.55 nM	5 nM	1.38 nM	–	–	O=C(NC1CCc2ccc(CCN3CCN(c4nsc5ccccc45)CC3)cc21)c1ccco1 (centres undefined)	35 nM	–
7.5 nM	0.01 nM	22 nM	1.34 nM	60%	–	CC(=O)NC1CCc2ccc(CCN3CCN(c4nsc5ccccc45)CC3)cc21 (centres undefined)	885 nM	–
37.2 nM	0.95 nM	33 nM	10.3 nM	60%	–	O=C(CCc1ccccc1)NC1CCc2ccc(CCN3CCN(c4nsc5ccccc45)CC3)cc21 (centres undefined)	–	–
7.8 nM	1.65 nM	10 nM	15.6 nM	60%	–	O=C(NC1CCc2cc(CCN3CCN(c4nsc5ccccc45)CC3)ccc21)c1ccc(F)cc1 (centres undefined)	135 nM	–
56 nM	0.1 nM	5 nM	5.64 nM	60%	–	O=C(NC1CCc2ccc(CCN3CCN(c4nsc5ccccc45)CC3)cc21)c1ccc(Cl)cc1 (centres undefined)	166 nM	–
12 nM	0.75 nM	67 nM	3.61 nM	–	–	CC(C)C(=O)NC1CCc2ccc(CCN3CCN(c4nsc5ccccc45)CC3)cc21 (centres undefined)	278 nM	–
6.5 nM	0.08 nM	–	1.88 nM	–	–	O=C(NC1CCc2ccc(CCN3CCN(c4nsc5ccccc45)CC3)cc21)c1ccno1 (centres undefined)	150 nM	–
66.7 nM	2.45 nM	6 nM	10.3 nM	–	–	O=C(NC1CCc2ccc(CCN3CCN(c4nsc5ccccc45)CC3)cc21)c1ccc(F)cc1 (centres undefined)	78 nM	–
41.8 nM	4.75 nM	22 nM	10.9 nM	–	–	O=C(NC1CCc2ccc(CCN3CCN(c4nsc5ccccc45)CC3)cc21)c1ccccc1 (centres undefined)	–	–
4.5 nM	0.95 nM	6 nM	3.31 nM	–	–	O=C(NC1CCc2ccc(CCN3CCN(c4nsc5ccccc45)CC3)cc21)c1cccnc1 (centres undefined)	358 nM	–
7.7 nM	0.68 nM	5 nM	17.4 nM	60%	–	O=C(NC1CCc2cc(CCN3CCN(c4nsc5ccccc45)CC3)ccc21)c1cccnc1 (centres undefined)	202 nM	–
5 nM	0.01 nM	34 nM	3.03 nM	–	–	CCC(=O)NC1CCc2ccc(CCN3CCN(c4nsc5ccccc45)CC3)cc21 (centres undefined)	164 nM	–
20.9 nM	0.04 nM	26 nM	5.27 nM	60%	–	O=C(Cc1ccccc1)NC1CCc2ccc(CCN3CCN(c4nsc5ccccc45)CC3)cc21 (centres undefined)	–	–
28.1 nM	3 nM	15 nM	13.5 nM	–	–	Cc1ccc(C(=O)NC2CCc3ccc(CCN4CCN(c5nsc6ccccc56)CC4)cc32)cc1 (centres undefined)	194 nM	–
5.5 nM	0.45 nM	27 nM	3.96 nM	60%	–	CCCC(=O)NC1CCc2ccc(CCN3CCN(c4nsc5ccccc45)CC3)cc21 (centres undefined)	–	–
